Assay results from ChEMBL document CHEMBL1833936, “7-azaindenoisoquinolines as topoisomerase I inhibitors and potential anticancer agents” (J Med Chem, 2011).
In brackets after ≈: the same amount, converted by molar mass. Activity calls are given as the source filed them. The calls are words filed in the database; no cut-off is given here.

Experiments:
MCF7 = assay: Cytotoxicity against human MCF7 cells after 48 hrs by SRB assay; format: functional; conditions: MCF7, 48 h
Outline: (§1)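 NCI 60-cell-line screen. Cells incubated 48 h with five 10-fold dilutions starting at 100 μM, then stained with sulforhodamine B. Optical density relative to control plotted against log concentration.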

SF-539 = assay: Cytotoxicity against human SF539 cells after 48 hrs by SRB assay; format: functional; conditions: SF-539, 48 h; outline: as §1
UACC-62 = assay: Cytotoxicity against human UACC62 cells after 48 hrs by SRB assay; format: functional; conditions: UACC-62, 48 h; outline: as §1
SN12C = assay: Cytotoxicity against human SN12C cells after 48 hrs by SRB assay; format: functional; outline: as §1
HCT-116 = assay: Cytotoxicity against human HCT116 cells after 48 hrs by SRB assay; format: functional; conditions: HCT-116, 48 h; outline: as §1
HOP-62 = assay: Cytotoxicity against human HOP62 cells after 48 hrs by SRB assay; format: functional; conditions: HOP-62, 48 h; outline: as §1
[1] = biological target: T1, DNA topoisomerase 1 (Homo sapiens) (UniProt P11387); assay: Inhibition of human topoisomerase 1 assessed as inhibition of radiolabeled DNA fragment cleavage 0.1 to 100 uM after 20 mins by gel-based phosphoimaging relative to control
T1 sequence (whole entry): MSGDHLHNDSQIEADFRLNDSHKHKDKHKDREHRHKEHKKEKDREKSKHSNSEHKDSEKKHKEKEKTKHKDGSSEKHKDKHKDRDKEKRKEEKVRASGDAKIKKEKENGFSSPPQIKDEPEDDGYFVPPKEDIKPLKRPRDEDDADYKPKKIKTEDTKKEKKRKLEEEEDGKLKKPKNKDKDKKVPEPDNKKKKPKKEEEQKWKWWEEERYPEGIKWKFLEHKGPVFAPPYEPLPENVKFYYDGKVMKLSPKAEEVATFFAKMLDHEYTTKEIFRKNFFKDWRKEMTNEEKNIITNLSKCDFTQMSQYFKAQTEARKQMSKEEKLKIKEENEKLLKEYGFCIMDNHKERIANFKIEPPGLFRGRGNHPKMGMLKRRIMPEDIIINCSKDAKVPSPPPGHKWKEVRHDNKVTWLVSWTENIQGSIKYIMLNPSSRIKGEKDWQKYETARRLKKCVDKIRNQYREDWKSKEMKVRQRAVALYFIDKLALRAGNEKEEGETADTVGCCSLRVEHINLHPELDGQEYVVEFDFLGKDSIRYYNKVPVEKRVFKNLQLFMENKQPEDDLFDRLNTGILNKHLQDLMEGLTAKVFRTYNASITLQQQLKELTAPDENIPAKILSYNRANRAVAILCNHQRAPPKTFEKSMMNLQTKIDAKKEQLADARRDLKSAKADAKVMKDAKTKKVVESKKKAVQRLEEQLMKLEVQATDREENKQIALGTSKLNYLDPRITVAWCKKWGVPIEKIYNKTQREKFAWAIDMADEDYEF
Outline: (§2)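 Human recombinant Top1 purified from baculovirus. About 2 nM 117-bp DNA substrate, 3′-end-labeled with [α-32P]-dGTP by Klenow fill-in. Stopped with 0.5% SDS and formamide loading dye; 20% denaturing PAGE, phosphoimager. Tested at 0.1, 1, 10 and 100 μM.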

DU-145 = assay: Cytotoxicity against human DU145 cells after 48 hrs by SRB assay; format: functional; conditions: DU-145, 48 h; outline: as §1
OVCAR-3 = assay: Cytotoxicity against human OVCAR3 cells after 48 hrs by SRB assay; format: functional; conditions: OVCAR-3, 48 h; outline: as §1
[2] = Aqueous solubility at pH 7.5 after 24 hrs by HPLC; format: physicochemical
Outline: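 Solid sample (4–10 mg) shaken in 1 M Tris buffer pH 7.5 for 24 h at 25 °C, then centrifuged and supernatant filtered. Supernatant analysed by reverse-phase C18 HPLC eluting methanol (1% TFA)/water 90:10. Concentration from one-point calibration against buffer solutions of known concentration.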

[3] = biological target: T1, DNA topoisomerase 1 (Homo sapiens); assay: Inhibition of human topoisomerase 1-mediated DNA relaxation assessed as DNA intercalation at 1 to 100 uM after 30 mins by gel electrophoresis relative to control
Outline: (§3)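 Two-step unwinding assay. SV40 DNA first fully relaxed with excess Top1 for 15 min at 37 °C without drug. Relaxed DNA then incubated 30 min at 37 °C with drug at 1, 3, 10, 30 or 100 μM. Control was a further 30 min incubation at 37 °C without drug. Products resolved on gel.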

[4] = biological target: T1, DNA topoisomerase 1 (Homo sapiens); assay: Inhibition of human topoisomerase 1 assessed as inhibition of radiolabeled DNA fragment cleavage after 20 mins by gel-based phosphoimaging relative to control; outline: as §2
[5] = biological target: T1, DNA topoisomerase 1 (Homo sapiens); assay: Inhibition of human topoisomerase 1 assessed as inhibition of radiolabeled DNA fragment cleavage up to 100 uM after 20 mins by gel-based phosphoimaging relative to control; outline: as §2
[6] = biological target: T1, DNA topoisomerase 1 (Homo sapiens); assay: Inhibition of human topoisomerase 1-mediated DNA relaxation assessed as DNA intercalation at compound concentration above 3 uM after 30 mins by gel electrophoresis relative to control; outline: as §3
[7] = biological target: T1, DNA topoisomerase 1 (Homo sapiens); assay: Inhibition of human topoisomerase 1-mediated DNA relaxation assessed as DNA intercalation at 100 uM after 30 mins by gel electrophoresis relative to control; outline: as §3

SMILES	GI50 (MCF7)	GI50 (SF-539)	GI50 (UACC-62)	GI50 (SN12C)	GI50 (HCT-116)	GI50 (HOP-62)	inhibition [1]	GI50 (DU-145)	GI50 (OVCAR-3)	solubility at 24 h [2]	Activity [3]	inhibition [4]	inhibition [5]	Activity [6]	Activity [7]
CN(C)CCCn1c2c(c3ccc([N+](=O)[O-])cc3c1=O)C(=O)c1cccnc1-2	0.36 µM	2.69 µM	3.31 µM	1 µM	0.44 µM	2.35 µM	Active	0.93 µM	2.29 µM	–	–	–	–	–	–
O=C1c2cccnc2-c2c1c1ccccc1c(=O)n2CCCn1ccnc1	3.39 µM	5.13 µM	35.5 µM	3.72 µM	1.2 µM	7.24 µM	Active	2.88 µM	8.71 µM	–	–	–	–	–	–
CN(C)CCCn1c2c(c3ccccc3c1=O)C(=O)c1cccnc1-2	0.25 µM	1.91 µM	2.69 µM	0.81 µM	0.41 µM	1.51 µM	Active	1.35 µM	2.57 µM	24 mM (≈ 8 mg/mL)	–	–	–	–	–
COc1cc2c3c(n(C)c(=O)c2cc1OC)-c1cc2c(cc1C3=O)OCO2	1.91 µM	1.66 µM	0.56 µM	–	11.5 µM	8.51 µM	Active	4.79 µM	–	–	–	–	–	–	–
COc1cc2c3c(n(CCCN4CCOCC4)c(=O)c2cc1OC)-c1ncccc1C3=O	0.052 µM	0.29 µM	0.095 µM	0.52 µM	0.22 µM	0.3 µM	Active	0.31 µM	0.37 µM	–	inactive	Dose-dependent effect	Active	–	–
CN(C)CCCn1c2c(c3ccccc3c1=O)C(=O)c1ccccc1-2	0.55 µM	–	–	–	–	–	Active	–	1.66 µM	0.28 mM (≈ 0.0931 mg/mL)	–	–	–	–	–
O=C1c2cccnc2-c2c1c1ccccc1c(=O)n2CCCN1CCOCC1	2.75 µM	5.62 µM	> 100 µM	5.37 µM	1.86 µM	35.5 µM	Active	3.55 µM	28.2 µM	–	–	–	–	–	–
O=C1c2cccnc2-c2c1c1ccc([N+](=O)[O-])cc1c(=O)n2CCCN1CCOCC1	–	–	–	–	–	–	Active	–	–	–	–	–	–	–	–
COc1cc2c3c(n(CCCN)c(=O)c2cc1OC)-c1ncccc1C3=O	49 µM	2.19 µM	8.13 µM	2.88 µM	0.38 µM	3.02 µM	Active	1.62 µM	1.58 µM	–	–	–	–	–	–
COc1cc2c3c(n(CCCN(C)C)c(=O)c2cc1OC)-c1ccccc1C3=O	6.17 µM	6.17 µM	–	11 µM	–	11.5 µM	Active	–	–	60 mM (≈ 23.5 mg/mL)	–	–	–	–	–
COc1cc2c3c(n(CCCn4ccnc4)c(=O)c2cc1OC)-c1ncccc1C3=O	–	–	–	–	–	–	Active	–	–	–	–	Dose-dependent effect	Active	–	–
COc1cc2c3c(n(CCCNCCO)c(=O)c2cc1OC)-c1ncccc1C3=O	0.074 µM	0.26 µM	0.12 µM	0.23 µM	0.15 µM	0.3 µM	Active	0.32 µM	0.34 µM	–	–	–	–	–	–
O=C1c2cccnc2-c2c1c1ccccc1c(=O)n2CCCNCCO	0.48 µM	0.87 µM	3.09 µM	0.76 µM	0.3 µM	1.41 µM	inactive	0.41 µM	1.55 µM	–	–	–	–	–	–
CC[C@@]1(O)C(=O)OCc2c1cc1n(c2=O)Cc2cc3ccccc3nc2-1 [CAMPTOTHECIN]	0.013 µM	–	–	–	–	–	–	–	–	–	–	–	–	–	–
CN(C)CCCn1c2c(c3ccc([N+](=O)[O-])cc3c1=O)C(=O)c1ccccc1-2	0.24 µM	–	–	–	–	–	Active	–	32.4 µM	–	–	–	–	–	–
COc1cc2c3c(n(CCCN(C)C)c(=O)c2cc1OC)-c1ncccc1C3=O	0.44 µM	4.07 µM	13.2 µM	3.16 µM	1.58 µM	3.39 µM	Active	1.7 µM	3.55 µM	100 mM (≈ 39.3 mg/mL)	–	–	–	Dose-dependent effect	Active
